Assay results from ChEMBL document CHEMBL1154865, “Sesquiterpenes and dimeric sesquiterpenoids from Sarcandra glabra” (J Nat Prod, 2010).
Activity calls are given as the source filed them. No cut-off for these calls is given here.

Legend:
Format in all cases: functional, cell-based
Bel-7402 = assay: Cytotoxicity against human Bel7402 cells after 72 hrs by SRB assay
How it was run: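 Cell growth read out by SRB (sulforhodamine B) staining, with pseudolaric acid B as the positive control. BEL-7402 is a human hepatocarcinoma line.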

A549 = assay: Cytotoxicity against human A549 cells after 72 hrs by SRB assay; conditions: A549, 72 h
HL-60 = assay: Cytotoxicity against human HL60 cells after 72 hrs by MTT assay; conditions: HL-60, 72 h
How it was run: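 HL-60 cell line tested by the MTT method, with pseudolaric acid B run alongside as positive control; activity expressed as IC50 in µM.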

| SMILES | Activity (Bel-7402) | IC50 (Bel-7402; Bel-7402, 72 h) [µM] | IC50 (A549) [µM] | IC50 (HL-60) [µM] |
| --- | --- | --- | --- | --- |
| C/C=C(\C)C(=O)OC[C@]1(O)[C@H]2C[C@H]2[C@]2(C)[C@@H]3C[C@@]4(O)C5=C(/C(=C(\C)C(=O)OC)C(=O)[C@H](O)[C@@]5(C)[C@@H]5C[C@@H]54)[C@@]34OC(=O)C(COC(C)=O)=C4C[C@@H]12 | inactive | – | – | – |
| C/C=C(\C)C(=O)OC[C@]1(O)[C@H]2C[C@H]2[C@]2(C)[C@@H]3C[C@@]4(O)C5=C(C6=C(C)C(=O)O[C@]6(O)[C@H](O)[C@@]5(C)[C@@H]5C[C@@H]54)[C@@]34OC(=O)C(COC(C)=O)=C4C[C@@H]12 | inactive | – | – | – |
| C=C1[C@H]2C[C@H]2[C@]2(C)C[C@@H]3OC(=O)C(C)=C3C[C@]12O | inactive | – | – | – |
| CC1=CC[C@@H](O)[C@]2(C)C[C@@H]3OC(=O)C(C)=C3C[C@@H]12 | inactive | – | – | – |
| COC(=O)C1=CC[C@@]23CC[C@@H]([C@@](C)(/C=C/C=C(\C)C(=O)O)OC2=O)[C@@]3(OC(C)=O)CC1 [PSEUDOLARIC ACID B] | – | 1.3 | 1.6 | 4.2 |
| C/C=C(\C)C(=O)OC[C@]1(O)[C@H]2C[C@H]2[C@]2(C)[C@@H]3CC4=C5[C@H](/C(=C(\C)C(=O)OC)C(=O)[C@H](O)[C@@]5(C)[C@@H]5C[C@H]45)[C@@]34OC(=O)C(C)=C4C[C@@H]12 [SARCANDROLIDE A] | inactive | – | 7.2 | 3.1 |
| COC(=O)/C(C)=C1\C(=O)[C@H](O)[C@]2(C)C3=C(C[C@@H]4[C@]5(OC(=O)C(CO)=C5C[C@H]5[C@](O)(COC(=O)/C(C)=C/CO)[C@H]6C[C@H]6[C@]45C)[C@H]31)[C@H]1C[C@H]12 [SARCANDROLIDE B] | inactive | – | – | 8.4 |
| COC(=O)/C(C)=C1\C(=O)[C@H](O)[C@]2(C)C3=C(C[C@@H]4[C@]5(OC(=O)C6=C5C[C@H]5[C@](O)(COC(=O)/C(C)=C/COC(=O)[C@@H](OC(C)=O)CC(=O)OC6)[C@H]6C[C@H]6[C@]45C)[C@H]31)[C@H]1C[C@H]12 [SARCANDROLIDE C] | inactive | – | 4.7 | 8.5 |
